Test results from PMC2721324 (Bioorganic & medicinal chemistry letters, 2009).
Read-outs that look alike come from different tables or passages of the source.

Columns and labels:
[1] = biological target: T1, human P2Y6 receptor (Homo sapiens, UniProt Q15077); conditions: read-out: Reference comp. (X = OCH2) EC50, native riboside, NE = no effect at 10 μM; cited from earlier work
[2] = biological target: T2, human P2Y4 receptor (Homo sapiens, UniProt P51582); conditions: cited from earlier work; for EC50: read-out: Reference comp. (X = OCH2) EC50, native riboside, NE = no effect at 10 μM
[3] = biological target: T3, human P2Y2 receptor (Homo sapiens, UniProt P41231); conditions: cited from earlier work; for EC50: read-out: Reference comp. (X = OCH2) EC50, native riboside, NE = no effect at 10 μM
[4] = biological target: T3, human P2Y2 receptor; type: cell-based; conditions: for agonist character (full or partial agonist): relative to UTP
In short: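 PLC activation via Gq in 1321N1 human astrocytoma cells stably expressing recombinant human P2Y2 receptor. The parent cells lack a native nucleotide response. Concentration–effect curves were generated for each test compound, and the maximal response was expressed as a percentage of the UTP effect (UTP = 100%) to classify full or partial agonism.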

[5] = biological target: T2, human P2Y4 receptor; type: cell-based; conditions: stimulation of PLC, NE = no effect at 10 μM
In short: (§1)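 Recombinant human P2Y4 or P2Y6 receptor, Gq-coupled, was stably expressed in 1321N1 human astrocytoma cells, which lack a native nucleotide response. Phospholipase C activation was measured over concentration–effect curves for each test compound. EC50 is the concentration giving 50% of the maximal effect, reported as mean ± standard error.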

[6] = biological target: T1, human P2Y6 receptor; type: cell-based
In short: as §1

T3 sequence (P41231 whole entry): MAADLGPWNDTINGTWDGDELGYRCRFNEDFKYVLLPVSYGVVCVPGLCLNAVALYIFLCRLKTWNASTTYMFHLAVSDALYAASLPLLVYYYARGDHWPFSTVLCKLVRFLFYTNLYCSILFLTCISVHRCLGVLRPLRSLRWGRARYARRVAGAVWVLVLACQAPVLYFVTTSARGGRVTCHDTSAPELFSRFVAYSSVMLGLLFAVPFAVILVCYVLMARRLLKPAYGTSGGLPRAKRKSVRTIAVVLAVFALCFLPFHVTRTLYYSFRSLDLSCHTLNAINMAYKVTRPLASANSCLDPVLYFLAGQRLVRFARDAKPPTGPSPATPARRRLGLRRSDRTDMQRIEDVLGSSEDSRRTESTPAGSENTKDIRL
T2 sequence (P51582 whole entry): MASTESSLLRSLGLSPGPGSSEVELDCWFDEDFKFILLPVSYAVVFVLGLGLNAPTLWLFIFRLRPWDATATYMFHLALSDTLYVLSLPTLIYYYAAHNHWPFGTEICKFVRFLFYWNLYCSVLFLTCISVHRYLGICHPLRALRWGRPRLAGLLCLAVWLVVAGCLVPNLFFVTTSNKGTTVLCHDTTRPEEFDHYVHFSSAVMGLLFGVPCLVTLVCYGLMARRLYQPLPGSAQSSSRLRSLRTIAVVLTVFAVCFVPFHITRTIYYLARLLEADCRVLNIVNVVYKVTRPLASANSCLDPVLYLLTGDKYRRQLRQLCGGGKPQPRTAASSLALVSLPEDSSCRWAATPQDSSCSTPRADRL
T1 sequence (Q15077 whole entry): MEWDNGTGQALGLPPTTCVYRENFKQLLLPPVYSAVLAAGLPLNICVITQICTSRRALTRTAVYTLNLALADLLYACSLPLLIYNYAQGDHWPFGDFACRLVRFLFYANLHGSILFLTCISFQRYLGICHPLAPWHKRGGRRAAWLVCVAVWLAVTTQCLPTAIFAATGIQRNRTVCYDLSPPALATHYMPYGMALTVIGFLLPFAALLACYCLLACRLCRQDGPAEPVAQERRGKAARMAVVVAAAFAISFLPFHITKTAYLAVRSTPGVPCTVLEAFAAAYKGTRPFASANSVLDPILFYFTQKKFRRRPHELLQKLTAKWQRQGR

Row | agonist character (full or partial agonist) [4] | Compound | EC50 [1] | EC50 [2] | EC50 [3] | other results
1 | – | O=c1ccn([C@@H]2O[C@H](COP(=O)(O)OP(=O)(O)OC[C@H]3O[C@@H](n4ccc(=O)[nH]c4=O)[C@H](O)[C@@H]3O)[C@@H](O)[C@H]2O)c(=O)[nH]1 [Up2U] | 1.26 ± 0.17 µM | > 10 µM | > 10 µM | –
2 | Full agonist activity | O=c1ccn([C@@H]2O[C@H](/C=C/P(=O)(O)OP(=O)(O)OP(=O)(O)O)[C@@H](O)[C@H]2O)c(=O)[nH]1 [Compound 3, uridine 5′-(diphospho)-vinylphosphonate] | – | – | – | reduction of potency relative to ATP or UTP ([4]; range over compounds 1, 2 and 3): 16–176 fold
3 | – | Nc1ncnc2c1ncn2[C@@H]1O[C@H](COP(=O)(O)OP(=O)(O)OP(=O)(O)O)[C@@H](O)[C@H]1O [ATP] | – | – | 0.085 ± 0.012 µM | Reference comp. (X = OCH2) activity ([2]; native riboside): Antagonist[12]
4 | – | O=c1ccn([C@@H]2O[C@H](COP(=O)(O)OP(=O)(O)OP(=O)(O)O)[C@@H](O)[C@H]2O)c(=O)[nH]1 [UTP] | > 10 µM | 0.073 ± 0.02 µM | 0.049 ± 0.012 µM | –
5 | – | O=c1ccn([C@@H]2O[C@H](COP(=O)(O)O)[C@@H](O)[C@H]2O)c(=O)[nH]1 [UMP] | > 10 µM | > 10 µM | > 10 µM | Reference comp. (X = OCH2) EC50 ([3]; native riboside, NE = no effect at 10 μM): no effect
6 | – | O=c1ccn([C@@H]2O[C@H](COP(=O)(O)OP(=O)(O)C[C@H]3O[C@@H](n4ccc(=O)[nH]c4=O)[C@H](O)[C@@H]3O)[C@@H](O)[C@H]2O)c(=O)[nH]1 [Compound 5, di-(uridine- phosphonate)] | – | – | – | EC50 [5]: > 10 µM; EC50 ([6]; stimulation of PLC, mean ± standard error, NE = no effect at 10 μM): > 10 µM
7 | – | O=c1ccn([C@@H]2O[C@H](COP(=O)(O)OP(=O)(O)O)[C@@H](O)[C@H]2O)c(=O)[nH]1 [UDP] | 0.046 ± 0.02 µM | > 10 µM | > 10 µM | –
8 | partial ag | O=c1ccn([C@@H]2O[C@H](CCP(=O)(O)O)[C@@H](O)[C@H]2O)c(=O)[nH]1 [Compound 7, uridine 5 ′-methylene-phosphonate] | – | – | – | EC50 ([5]; listed as 5′-methylphosphonate equivalent of UMP): inactive
9 | partial ag | O=c1ccn([C@@H]2O[C@H](CP(=O)(O)OP(=O)(O)O)[C@@H](O)[C@H]2O)c(=O)[nH]1 [Compound 4, uridine 5′-phospho-phosphonate] | – | – | – | EC50 [5]: > 10 µM; agonist character (full or partial agonist) [6]: full agonist; potency less than UDP [6]: approximately 40 fold; maximal effect relative to that of UTP ([4]; effect of UTP = 100%): ≤ 50%
